# High-throughput results from PubChem BioAssay.
# The list is not random: actives were taken first. Their share in the collection is about 1.8%.
# TCR CD3 inh: blocks the human TCR-CD3 interaction. TAMRA-labeled TCR probe fluorescence, biochemical. inhibition, % at 9.4 µM. 360,000 tested, 0.37% active. AID 651800; in the data active = inhibition above about 19%;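 note: recombinant mutant TCR 2C K166C tagged with TAMRA read by polarization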
# HTRA1 inh: blocks human HTRA1 serine peptidase; 340,000 tested, 0.5% active; recombinant HTRA1, FP-rhodamine activity-based probe, fluorescence polarization; Q92743; inhibition, % at 5.96 µM; in the data active = inhibition above about 36%
# PME-1 primary: PME-1 (human) inhibition; Q9Y570; recombinant PME-1, FP-Rh probe fluorescence polarization; inhibition, % at 5.9 µM; 320,000 tested, 0.53% active; AID 2130;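 active = inhibition above the campaign mean of all compounds plus 3 SD, cut at about 26% in these data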;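 note: competitive labeling of PME-1 active site by serine hydrolase directed probe; inhibitors block probe labeling so polarization falls and inhibition rises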
# Target sequence (Q9Y570 whole entry, looked up): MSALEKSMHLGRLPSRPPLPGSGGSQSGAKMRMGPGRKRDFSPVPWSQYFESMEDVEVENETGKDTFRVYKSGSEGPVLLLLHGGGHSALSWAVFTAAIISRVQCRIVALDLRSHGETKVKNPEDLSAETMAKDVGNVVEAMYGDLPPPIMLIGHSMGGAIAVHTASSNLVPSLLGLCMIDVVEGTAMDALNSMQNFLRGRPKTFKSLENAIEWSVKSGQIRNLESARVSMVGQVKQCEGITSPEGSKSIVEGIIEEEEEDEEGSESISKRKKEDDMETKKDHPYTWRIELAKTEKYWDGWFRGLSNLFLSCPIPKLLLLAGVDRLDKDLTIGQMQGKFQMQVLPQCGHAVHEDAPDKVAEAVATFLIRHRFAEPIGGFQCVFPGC
# ABHD4 inh: inhibits mouse alpha/beta hydrolase domain 4; Q8VD66; inhibition, % at 8.92 µM; purified mABHD4, FP-Rh probe fluorescence polarization; 370,000 tested, 0.54% active;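 active = inhibition exceeding the mean over every tested compound plus 3 SD, cut at about 30% in these data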
#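 System: mouse ABHD4 enzyme, wild type / Medium: HEPES pH 7.0, NaCl, Pluronic buffer / Reagent: FP-Rh activity-based fluorescent probe / Control set: S159A mutant high control, sample median low control / Detection: fluorescence polarization with parallel and perpendicular emission, 525/598 nm / Schedule: 45 min + 60 min at 25 °C / Compound dosing: 8.92 µM, single dose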
# SIAE inh: inhibitors of human sialic acid acetylesterase SIAE. Q9HAT2. SIAE FP-Rh probe binding, fluorescence polarization. inhibition, % at 9.66 µM. 370,000 tested, 0.69% active;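 active = inhibition above a cutoff: mean of compounds within the control limits plus 3 SD of those, cut at about 17% in these data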
# Fam108B counter: blocks mouse Fam108B hydrolase in RBBP9 counter-screen; recombinant Fam108B, FP-Rh probe fluorescence polarization; 300,000 tested, 0.33% active; AID 1947; inhibition, % at 9.51 µM;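 active = inhibition above the screen mean inhibition plus 3 SD, computed separately per campaign, cut at about 18% in these data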;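 note: inhibitors lower polarization as less probe binds the enzyme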
# SIAE inh conf: confirmation of human SIAE inhibitors; inhibition, % at 9.66 µM; 2,300 tested, 13% active; AID 1117263; SIAE FP-Rh activity-based probe, fluorescence polarization; shares compounds with SIAE inh;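 active = mean inhibition of the replicates above the hit cutoff set in the primary screen, cut at about 17% in these data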;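 note: inhibitors lower polarization as more probe stays unbound to SIAE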
# A number is an active result; 0 = inactive; - = no result given.
SMILES,TCR CD3 inh,HTRA1 inh,PME-1 primary,ABHD4 inh,SIAE inh,Fam108B counter,SIAE inh conf
COC(=O)C(NC(=O)c1ccco1)(Nc1ccc(Br)cn1)C(F)(F)F (configuration not stated),0,0,0,0,22,0,0
COc1ccc(-c2[nH]c(-c3ccc4c(c3)OCO4)nc2-c2ccccc2)cc1,0,0,0,0,21,0,0
COc1cc(NC(=O)Nc2nc(C(N)CCc3ccccc3)cs2)cc(OC)c1OC (configuration not stated),0,-,-,0,33.3,-,22.0
COc1cc(Cl)ccc1OCc1cc(C(=O)N2CCN(C3CCCCC3)CC2)no1,0,0,-,0,0,-,-
O=C(O)CCCn1cc(NC(=O)c2cccc(F)c2)cn1,0,0,0,0,20,0,0
NC(=O)[C@@H]1CCCN1C(=O)[C@@H](Cc1ccccc1)NC(=O)[C@H]1O[C@@H](n2ccc(=O)[nH]c2=O)[C@H](O)[C@@H]1O,0,-,-,0,49,-,41
C=CCN1[C@H](CC(C)C)COc2cc(N3CCSCC3)ccc2S1(=O)=O,-,-,-,0,0,-,-
COC(=O)c1oc2ccccc2c1NC(=O)c1ccccc1O,0,0,0,0,0,0,-
Cc1ccc(OCCC(=O)OCC(=O)Nc2c(C)nn(-c3ccccc3)c2C)cc1,0,0,0,0,0,0,-
COc1ccc(NC(=S)NNC(=O)c2cccs2)cc1,0,0,0,0,18,0,0
Cc1ccc(C)c(OCCC(=O)OCC(=O)N(C)c2c(N)n(Cc3ccccc3)c(=O)[nH]c2=O)c1,0,0,0,0,17.6,0,0
COc1cc(NC(=S)NCCc2c[nH]c3ccccc23)c(OC)cc1Cl,0,0,0,0,20.4,0,0
O=C(N1CCCC1)n1c(Cc2ccccc2)nc2ccccc21,0,0,0,0,19,0,0
CC(=O)Nc1ccc(-c2csc(N/N=C(/C)c3ccccc3)n2)cc1,0,0,0,0,0,0,-
COc1ccccc1C(=O)N/C(=C\c1cn(C)c2ccccc12)C(=O)N1CCOCC1,0,0,0,0,21,0,0
CN(Cc1ccc2c(c1)CCCN2C)C(=O)[C@H]1O[C@@H](n2cnc3c(N)ncnc32)[C@H](O)[C@@H]1O,0,-,-,0,58.6,-,46.8
COc1nccc(NCc2ccccc2)c1C#N,0,-,0,0,0,0,-
COc1ccc(-c2ccc(/C=C(\NC(=O)c3ccccc3)C(=O)N3CCOCC3)o2)cc1,0,0,0,0,17,0,0
Nc1ncnc2c1ncn2[C@@H]1O[C@H](C(=O)N[C@@H](CCc2ccccc2)C(=O)N2CCN(CC(=O)N3CCCC3)CC2)[C@@H](O)[C@H]1O,0,-,-,0,28.9,-,120.7
COc1cccc(Nc2nc(CN)cs2)n1,0,-,-,0,22.1,-,0
COCc1cc(C)nc(SCC(=O)Nc2ccc3c(c2)OCO3)c1C#N,0,0,0,0,17.1,0,0
CCCNS(=O)(=O)c1cccc(C(=O)NNC(=O)c2cc(C)oc2C)c1,0,0,0,0,17,0,0
CCOc1ccc(-n2cc(C(=O)Nc3cccc(OC)c3)c3cc(OC)c(OC)cc3c2=O)cc1,0,0,0,0,0,0,-
O=C(N[C@H](Cc1ccccc1)C(=O)N1CCN(CC(=O)N2CCCC2)CC1)[C@H]1O[C@@H](n2ccc(=O)[nH]c2=O)[C@H](O)[C@@H]1O,0,-,-,0,47,-,43
CCC(C)Sc1cccc(-c2nc3cnccn3c2NC2CCCCC2)c1 (configuration not stated),0,0,-,0,0,-,-
SMILES,TCR CD3 inh,HTRA1 inh,PME-1 primary,ABHD4 inh,SIAE inh,Fam108B counter,SIAE inh conf
CC(OC(=O)c1cccc(S(=O)(=O)N(C)C)c1)C(=O)NCC(=O)Nc1ccc(F)c(F)c1F (configuration not stated),0,0,-,0,0,-,-
Cc1cccc(/N=C/c2c(O)ccc3oc4c(c23)CCCC4)n1,-,0,0,-,-,0,-
Nc1ncnc2c1ncn2[C@@H]1O[C@H](C(=O)N[C@@H](CO)Cc2ccccc2)[C@@H](O)[C@H]1O,0,-,-,0,25.5,-,25.2
COc1ccc(-c2nc(NC(=O)c3[nH]c(C)c(C(C)=O)c3C)sc2C)cc1,0,0,47,0,27,0,0
CC(=O)Nc1ccc(C(=O)CN2C(=O)NC3(CCOc4ccccc43)C2=O)c(F)c1 (configuration not stated),0,0,0,0,19,-,0
S=C(NCCCCN(Cc1ccc(Cl)cc1)c1ccc(Br)cn1)NCCCc1cnc[nH]1,0,-,-,0,23.6,-,28.5
CCOc1ccc(NC(=O)c2cc3ccccc3cc2O)cc1,0,0,0,0,18,0,0
COc1ccc(OCCC(=O)Nc2ccc(S(N)(=O)=O)cc2)cc1,0,0,0,0,18.4,0,0
